MC4R antag cAMP = MC4R antagonists of cAMP signaling, primary screen, cell-based, TR-FRET, antagonist arm of biased-ligand search | inhibition, % at 6.5 µM | Melanocortin receptor 4 (Homo sapiens), P32245 | AID 540295, 2011 | MC4R-expressing cells, MTII-stimulated cAMP, LANCE TR-FRET | hit rate 0.48% among 360,000;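 active = inhibition above its plate's cutoff, the mean of tested wells on that plate plus 3 SD, cut at about 29% in these data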;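 also: 0% = Melanotan II alone and 100% = Melanotan II plus saturating MCL0020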
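Material: U2OS-MC4R stable cell line | Reagent: Melanotan II challenge after compound preincubation | Doses: One concentration, 6.5 µM nominal | Incubation: 30-min compound preincubation, 1-h Melanotan II challenge, 1-h detection, room temperature | Signal: TR-FRET cAMP assay | Replicates: One well per compound, no replicates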
MPTP block = mitochondrial permeability transition pore inhibitors, primary screen, biochemical, isolated mouse mitochondria, absorbance | Ca2+ swelling absorbance, 30 min | inhibition, % at 10 µM | hit rate 1.4% among 360,000;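 active = inhibition of 50% or more, scaled per plate between neutral and stimulator controls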;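 also: 0% = DMSO wells given calcium and 100% = 1 mM EGTA wells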
ATG4B inhibitor = ATG4B protease inhibitors, primary screen, biochemical, fluorescence, uHTS; hit rate 0.51% among 340,000; AID 504462, 2011; Cysteine protease ATG4B (Homo sapiens), Q9Y4P1; inhibition, % at 8.33 µM; ATG4B cleavage of LC3-PLA2, NBD-HPC fluorescence, 1 h; in the data active = inhibition above about 40%
Target sequence (Q9Y4P1 whole entry, looked up): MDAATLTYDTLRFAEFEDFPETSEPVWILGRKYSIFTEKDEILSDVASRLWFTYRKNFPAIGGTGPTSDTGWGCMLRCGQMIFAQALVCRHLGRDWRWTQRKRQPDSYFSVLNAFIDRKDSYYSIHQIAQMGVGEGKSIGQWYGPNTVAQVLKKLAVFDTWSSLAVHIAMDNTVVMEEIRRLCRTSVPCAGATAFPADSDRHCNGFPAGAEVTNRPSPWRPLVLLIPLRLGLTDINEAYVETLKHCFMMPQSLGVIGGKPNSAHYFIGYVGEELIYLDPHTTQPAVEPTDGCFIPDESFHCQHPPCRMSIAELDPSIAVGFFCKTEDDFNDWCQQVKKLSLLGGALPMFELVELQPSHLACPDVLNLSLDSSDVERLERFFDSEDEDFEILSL
MC4R ag barr = MC4R agonists recruiting beta-arrestin, primary screen, cell-based, luminescence, agonist arm of biased-ligand search; AID 540308, 2011; activation, % at 8.9 µM; hit rate 0.98% among 360,000; U2OS MC4R beta-arrestin complementation; percent of melanotan II response, DMSO zero;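 active = activation above a per-plate cutoff, the mean activation of sample wells on that plate plus 3 SD, cut at about 8% in these data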
SMARCA2 activ = SMARCA2 (BRM) function activators, primary screen, cell-based, luminescence, high throughput; MG213 cells, MMTV-luciferase reporter, dexamethasone, overnight; activation, % at 9.1 µM; hit rate 1% among 370,000; AID 652017, 2013; in the data active = activation above about 7.8%;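 also: 0% = vehicle wells and 100% = reference activator wells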
MPTP counter = fluorescence retest of MPTP screen hits in isolated mitochondria, single concentration. shares compounds with MPTP block. membrane potential, Rhodamine 123 fluorescence. inhibition, % at 10 µM. hit rate 78% among 5,000. AID 624504, 2012; in the data active = inhibition above about 22%;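 also: 0% = DMSO vehicle and 100% = positive control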
MPTP abs DR = mitochondrial permeability transition pore inhibitors, dose response, biochemical, absorbance, uHTS hits | shares compounds with MPTP block | isolated mitochondria swelling | hit rate 58% among 780 | IC50, µM; in the data active = IC50 below about 20 µM
MPTP cs DR = fluorescent counter-screen in isolated mitochondria, dose response, counter-screen for MPTP inhibitor project, biochemical, fluorescence, uHTS hits. shares compounds with MPTP block. isolated mitochondria counterscreen, fluorescence read-out. IC50, µM. hit rate 49% among 780; in the data active = IC50 below about 80 µM
Starred values were filed as active, the others as inactive; . = no result given; + = active, no number. This is a sample that favours compounds with a hit; in the whole collection about 4.1% have one here.

SMILES	MC4R antag cAMP	MPTP block	ATG4B inhibitor	MC4R ag barr	SMARCA2 activ	MPTP counter	others
COc1ccc(NC(=O)Cc2cccc(F)c2)cc1S(=O)(=O)Nc1ccccc1Cl	5	52*	-7	-1	-1	70*
O=C(O)C(=O)/C(=C\c1ccccc1)c1ccc2ccccc2n1	-5	1	1	1	8	.
CC1OC2(OC1C)C(=O)Nc1ccccc12 (centres undefined)	-1	+	-10	-2	-4	-3	MPTP abs DR=>100;MPTP cs DR=>80
COc1ccc(CCN2C(=O)c3ccccc3C2c2nnnn2C(C)C)cc1OC (centres undefined)	.	-1	.	.	-2	.
Cc1cc(C)cc(C(=O)OCCN(C)C2CN(Cc3cn(Cc4ccccc4F)nn3)S(=O)(=O)C2)c1 (centres undefined)	.	.	.	.	-1	.
C=CCN1[C@H](CC(C)C)COc2cccc(N3CCSCC3)c2S1(=O)=O	.	.	.	.	-3	.
Cc1ccc(S(=O)(=O)NC(=O)c2cc(C)n(-c3ccccc3)c2C)cc1	-2	3	1	-2	1	.
CSc1nsc(SCC(=O)Nc2ccc3c(c2)OCCO3)n1	0	2	8	-1	1	.
C[C@H](O)[C@@H]1C(=O)N2CCc3c([nH]c4c(-c5ccc6c(c5)OCO6)cccc34)[C@@H]2C[C@@H]1N(C)C(=O)c1ccccc1F	.	.	.	.	-4	.
O=S(=O)(c1ccc(NC(=S)NN=Cc2ccccc2O)cc1)N1CCCCC1	-6	99*	0	0	-5	81*
COc1cc(OC)c(NC(=O)c2ccccc2F)cc1Cl	8	2	-10	-3	7	.
O=C1NN(c2cccc(Br)c2)C(=O)/C1=C/c1ccc(-c2cc([N+](=O)[O-])ccc2O)o1	22	79*	18	0	.	-2
Cc1c(C(=O)N/N=C/c2ccc(N(C)C)cc2)[nH]c2ccc(Cl)cc12	-25	80*	-2	3	-2	74*
CCOC(=O)[C@@]12CN(C(=O)OC(C)(C)C)CC=C1N(Cc1ccc(OC)cc1)C(=O)[C@H]2CC(=O)NCCCCc1ccccc1	.	.	.	.	-3	.
CNC(=S)Nc1ccc([N+](=O)[O-])c(C)c1	1	62*	-3	-2	-1	78*
COc1ccc(CCNC(=O)C2CCN(Cc3nc(-c4cccc(Cl)c4)oc3C)CC2)cc1OC	13	52*	-7	-1	.	14	MPTP abs DR=18*;MPTP cs DR=37*
CNCc1ccccc1Sc1cccc2ccccc12	-1	93*	3	0	-6	20*
CCCCn1ccnc1C(=O)c1cc(S(=O)(=O)N2CCOCC2)ccc1C	4	1	-2	-2	-5	.
O=C(Nc1ccc(Cl)cc1)Nc1nnc(SCc2ccccc2)s1	1	86*	1	4	4	89*
COc1ccc(-c2ccccc2C2Cc3nnccc3CN2)cc1 (centres undefined)	.	.	.	.	3	.
Cc1ccc(OCC(=O)Nc2ccncc2)c(C)c1	5	73*	5	0	-3	48*
CCOC(=O)Nc1ccc(Oc2ccccc2)cc1	-4	8	-1	-1	3	.
Cc1cc(C(=O)Nc2ccc(Nc3ccccc3)cc2)ccc1[N+](=O)[O-]	2	1	-5	2	3	.
CC(C)(C)c1ccc(OCC(=O)Nc2ccncc2)cc1	20	105*	-4	1	-4	74*
O=C(Nc1nnc(SCc2ccccc2)s1)c1cccc([N+](=O)[O-])c1	-7	71*	20	0	-3	83*
